Experiments:
Format in all cases: functional
RXF 393 [1] = experiment: Antiproliferative activity against human RXF393 cells assessed as cell growth at 10 uM; conditions: read-out: Activity
Outline: (§1)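 NCI 60 cell line panel, single-dose screen (10^-5 M) run by the developmental therapeutics program protocol. Results are given as growth percent of treated cells relative to untreated control cells for each line.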

MDA-MB-468 = experiment: Antiproliferative activity against human MDA-MB-468 cells assessed as cell growth at 10 uM; conditions: read-out: Activity; outline: as §1
IGROV-1 = experiment: Antiproliferative activity against human IGROV1 cells assessed as cell growth at 10 uM; conditions: read-out: Activity; outline: as §1
M14 = experiment: Growth inhibition of human M14 cells
Outline: (§2)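 NCI 60 cancer cell line screen run per the Developmental Therapeutics Program protocol. Dose–response curves were plotted against log10 drug concentration for each cell line within its subpanel, and mean graph midpoint values were calculated.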

MOLT-4 = experiment: Growth inhibition of human MOLT4 cells; outline: as §2
COLO 205 = experiment: Growth inhibition of human COLO205 cells; outline: as §2
SK-MEL-5 = experiment: Growth inhibition of human SK-MEL-5 cells
Outline: (§3)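 Assayed in the NCI 60 human cancer cell line panel under the Developmental Therapeutics Program protocol. For each line, dose–response curves were plotted against log10 drug concentration. In the one-dose screen at 10^-5 M, growth was given as percent of untreated control cells, and mean graph midpoint values were averaged.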

SNB-19 = experiment: Growth inhibition of human SNB19 cells; outline: as §3
DU-145 = experiment: Growth inhibition of human DU145 cells; outline: as §2
OVCAR-5 = experiment: Growth inhibition of human OVCAR5 cells; outline: as §2
786-0 = experiment: Growth inhibition of human 786-0 cells; outline: as §2
EKVX = experiment: Growth inhibition of human EKVX cells; outline: as §2
K562 = experiment: Growth inhibition of human K562 cells; outline: as §2
PC-3 = experiment: Growth inhibition of human PC3 cells; outline: as §3
RXF 393 [2] = experiment: Growth inhibition of human RXF393 cells; outline: as §3
A498 = experiment: Growth inhibition of human A498 cells; outline: as §2
SK-MEL-2 = experiment: Growth inhibition of human SK-MEL-2 cells; outline: as §3
SF-268 = experiment: Growth inhibition of human SF268 cells; outline: as §3
HOP-92 = experiment: Growth inhibition of human HOP92 cells; outline: as §2
CCRF-CEM = experiment: Growth inhibition of human CCRF-CEM cells; outline: as §2
U-251 = experiment: Growth inhibition of human U251 cells; outline: as §3
HCT-15 = experiment: Growth inhibition of human HCT15 cells; outline: as §2
NCI-H226 = experiment: Growth inhibition of human NCI-H226 cells; outline: as §2
MCF7 = experiment: Growth inhibition of human MCF7 cells; outline: as §2
SNB-75 = experiment: Growth inhibition of human SNB75 cells; outline: as §3
KM12 = experiment: Growth inhibition of human KM12 cells; outline: as §2
SN12C = experiment: Growth inhibition of human SN12C cells; outline: as §3
NCI-H23 = experiment: Growth inhibition of human NCI-H23 cells; outline: as §2
UACC-257 = experiment: Growth inhibition of human UACC257 cells; outline: as §3
SF-295 = experiment: Growth inhibition of human SF295 cells; outline: as §3
HOP-62 = experiment: Growth inhibition of human HOP62 cells; outline: as §2
SK-OV-3 = experiment: Growth inhibition of human SKOV3 cells; outline: as §3
SF-539 = experiment: Growth inhibition of human SF539 cells; outline: as §3
NCI/ADR-RES = experiment: Growth inhibition of human NCI/ADR-RES cells; outline: as §2
UO-31 = experiment: Growth inhibition of human UO31 cells; outline: as §3
T47D = experiment: Growth inhibition of human T47D cells; outline: as §3
LOX IMVI = experiment: Growth inhibition of human LOXIMVI cells; outline: as §2
[3] = read-out: LC50 (the source's name)

For O=C1c2ccccc2C(=O)c2c1ccc1nc(-c3ccc4c(c3)OCO4)[nH]c21, the growth at 10 µM (RXF 393 [1]) was 120%, the growth at 10 µM (MDA-MB-468) was 96.4% and the growth at 10 µM (IGROV-1) was 93.3%.
CC1(C)Nc2ccc3c(c2N1)C(=O)c1ccccc1C3=O gave a growth at 10 µM (RXF 393 [1]) of 85.1%, a growth at 10 µM (MDA-MB-468) of 77.2% and a growth at 10 µM (IGROV-1) of -2.8%.
Compound N#Cc1ccc(-c2nc3ccc4c(c3[nH]2)C(=O)c2ccccc2C4=O)cc1 has a growth at 10 µM (RXF 393 [1]) of 117%, a growth at 10 µM (MDA-MB-468) of 95% and a growth at 10 µM (IGROV-1) of 66.3%.
In the case of O=C1c2ccccc2C(=O)c2c1ccc1nccnc21, the GI50 (M14) is reported as 5.14 µM, the TGI (M14) is reported as greater than 100 µM and the CC50 (M14; [3]) is reported as greater than 100 µM. For the same compound, the GI50 (MOLT-4) was 3.65 µM, the TGI (MOLT-4) was greater than 100 µM and the CC50 (MOLT-4; [3]) was greater than 100 µM. For the same compound, the GI50 (COLO 205) was 3.4 µM, the TGI (COLO 205) was 28.4 µM and the CC50 (COLO 205; [3]) was greater than 100 µM. For the same compound, the GI50 (SK-MEL-5) was 3.93 µM, the TGI (SK-MEL-5) was 17.1 µM and the CC50 (SK-MEL-5; [3]) was 44.4 µM. For the same compound, the GI50 (SNB-19) was 13.4 µM, the TGI (SNB-19) was greater than 100 µM and the CC50 (SNB-19; [3]) was greater than 100 µM. It also gave a growth at 10 µM (RXF 393 [1]) of 105%, a GI50 (DU-145) of 11.4 µM and a TGI (DU-145) of 34.3 µM. The CC50 (DU-145; [3]) was greater than 100 µM, the GI50 (OVCAR-5) was 29.3 µM and the TGI (OVCAR-5) was greater than 100 µM. For the same compound, the CC50 (OVCAR-5; [3]) was greater than 100 µM, the GI50 (786-0) was 8.87 µM and the TGI (786-0) was greater than 100 µM. For the same compound, the CC50 (786-0; [3]) was greater than 100 µM, the GI50 (EKVX) was 3.45 µM and the TGI (EKVX) was 72.1 µM. The CC50 (EKVX; [3]) was greater than 100 µM, the GI50 (K562) was 0.07 µM and the LC50 (K562) was greater than 100 µM. For the same compound, the TGI (K562) was greater than 100 µM, the TGI (PC-3) was greater than 100 µM and the CC50 (PC-3; [3]) was greater than 100 µM. For the same compound, the GI50 (RXF 393 [2]) was 6.43 µM, the TGI (RXF 393 [2]) was greater than 100 µM and the CC50 (RXF 393 [2]; [3]) was greater than 100 µM. It also gave a GI50 (A498) of 9.31 µM, a TGI (A498) of 50.3 µM and a CC50 (A498; [3]) greater than 100 µM. It also gave a GI50 (SK-MEL-2) of 12.7 µM, a TGI (SK-MEL-2) of 55.9 µM and a CC50 (SK-MEL-2; [3]) greater than 100 µM. It also gave a GI50 (SF-268) of 4.98 µM, a TGI (SF-268) greater than 100 µM and a CC50 (SF-268; [3]) greater than 100 µM. For the same compound, the GI50 (HOP-92) was 22.5 µM, the TGI (HOP-92) was greater than 100 µM and the CC50 (HOP-92; [3]) was greater than 100 µM. The growth at 10 µM (MDA-MB-468) was 75.3%, the GI50 (CCRF-CEM) was 2.46 µM and the TGI (CCRF-CEM) was greater than 100 µM. The CC50 (CCRF-CEM; [3]) was greater than 100 µM, the growth at 10 µM (IGROV-1) was 3.44% and the GI50 (U-251) was 5.38 µM. It also gave a TGI (U-251) of 42.9 µM, a CC50 (U-251; [3]) greater than 100 µM and a GI50 (HCT-15) of 4.63 µM. The TGI (HCT-15) was 84.3 µM, the CC50 (HCT-15; [3]) was greater than 100 µM and the GI50 (NCI-H226) was 16.6 µM. The TGI (NCI-H226) was 95.2 µM, the CC50 (NCI-H226; [3]) was greater than 100 µM and the GI50 (MCF7) was 0.72 µM. The TGI (MCF7) was 29.8 µM, the CC50 (MCF7; [3]) was greater than 100 µM and the GI50 (SNB-75) was 11.9 µM. For the same compound, the TGI (SNB-75) was greater than 100 µM, the CC50 (SNB-75; [3]) was greater than 100 µM and the GI50 (KM12) was 5.26 µM. It also gave a TGI (KM12) of 49.5 µM, a CC50 (KM12; [3]) greater than 100 µM and a GI50 (SN12C) of 13.2 µM. The TGI (SN12C) was 92.7 µM, the CC50 (SN12C; [3]) was greater than 100 µM and the GI50 (NCI-H23) was 12 µM. It also gave a TGI (NCI-H23) of 70.3 µM, a CC50 (NCI-H23; [3]) greater than 100 µM and a GI50 (UACC-257) of 13 µM. It also gave a TGI (UACC-257) of 68.3 µM, a CC50 (UACC-257; [3]) greater than 100 µM and a GI50 (SF-295) of 4.35 µM. For the same compound, the TGI (SF-295) was 32.3 µM, the CC50 (SF-295; [3]) was greater than 100 µM and the GI50 (HOP-62) was 5.64 µM. For the same compound, the TGI (HOP-62) was greater than 100 µM, the CC50 (HOP-62; [3]) was greater than 100 µM and the GI50 (SK-OV-3) was 6.95 µM. The TGI (SK-OV-3) was greater than 100 µM, the CC50 (SK-OV-3; [3]) was greater than 100 µM and the GI50 (SF-539) was 2.18 µM. For the same compound, the TGI (SF-539) was 53.7 µM, the CC50 (SF-539; [3]) was greater than 100 µM and the GI50 (NCI/ADR-RES) was 5.68 µM. For the same compound, the TGI (NCI/ADR-RES) was greater than 100 µM, the CC50 (NCI/ADR-RES; [3]) was greater than 100 µM and the GI50 (UO-31) was 3.02 µM. It also gave a TGI (UO-31) of 85.9 µM, a CC50 (UO-31; [3]) greater than 100 µM and a GI50 (T47D) of 12.6 µM. For the same compound, the LC50 (T47D) was greater than 100 µM, the TGI (T47D) was 75.1 µM and the GI50 (LOX IMVI) was 4.2 µM. For the same compound, the TGI (LOX IMVI) was 38.9 µM and the CC50 (LOX IMVI; [3]) was greater than 100 µM.
